# Laboratory results published in ChEMBL document CHEMBL4177680, “Discovery of a Potent, Selective T-type Calcium Channel Blocker as a Drug Candidate for the Treatment of Generalized Epilepsies” (J Med Chem, 2017).
# Columns and labels:
# Salmonella typhimurium [1] = assay: Mutagenicity in Salmonella typhimurium TA98 assessed as increase in number of revertants in presence of rat liver S9 fraction by Ames test relative to control; type: toxicity, organism-based; settings: salmonella enterica subsp. enterica serovar typhimurium
# Salmonella typhimurium [2] = assay: Mutagenicity in Salmonella typhimurium TA100 assessed as increase in number of revertants in presence of rat liver S9 fraction by Ames test relative to control; type: toxicity, organism-based; settings: salmonella enterica subsp. enterica serovar typhimurium
# [3] = Drug level in Wistar rat cerebrospinal fluid at 10 mg/kg administered via oral gavage measured after 1 hr by LC-MS/MS method; type: ADME, organism-based; settings: read-out: Drug uptake
# How it was run: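 Wistar rats given 10 mg/kg po and killed at 1 h. Brain, plasma and CSF concentrations measured; free brain and plasma levels reported from unbound fractions. Mean ± SD, n = 3.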
# [4] = Fraction unbound in Wistar rat plasma at 10 mg/kg administered via oral gavage measured after 1 hr by rapid equilibrium dialysis method; type: ADME, organism-based; settings: in vivo
# [5] = Free drug level in Wistar rat brain at 10 mg/kg administered via oral gavage measured after 1 hr by rapid equilibrium dialysis method; type: ADME, organism-based; settings: in vivo
# [6] = Covalent protein binding in human liver microsomes at 10 uM after 1 hr in presence of NADPH regenerating system by liquid scintillation counting method; type: ADME, microsome
# [7] = Total drug level in Wistar rat brain at 10 mg/kg administered via oral gavage measured after 1 hr by LC-MS/MS method; type: ADME, organism-based; settings: read-out: Drug uptake
# [8] = Half life in rat plasma at 10 uM by LC-MS/MS method; type: ADME, cell-free
# [9] = Drug metabolism in human plasma assessed as 3-amino-1-(3,4-difluorobenzyl)pyrazole formation at 10 uM by LC-MS/MS method; type: ADME, cell-free
# [10] = Half life in human plasma at 10 uM by LC-MS/MS method; type: ADME, cell-free
# [11] = Drug metabolism in rat plasma assessed as 3-amino-1-(3,4-difluorobenzyl)pyrazole formation at 10 uM by LC-MS/MS method; type: ADME, cell-free
# [12] = Chemical stability of the compound in amorphous form at room temperature; type: physicochemical
# MDR1 [13] = assay: Apparent permeability across basolateral to apical side in MDCK cells expressing MDR1 at 1 uM measured every 30 mins for 2 hrs; type: ADME, cell-based, Canis lupus familiaris; settings: dog
# MDR1 [14] = assay: Apparent permeability across apical to basolateral side in MDCK cells expressing MDR1 at 1 uM measured every 30 mins for 2 hrs; type: ADME, cell-based, Canis lupus familiaris; settings: dog
# [15] = Drug level in human plasma treated with N-(1-(3,4-Difluorobenzyl)-1H-pyrazol-3-yl)-2-(1H-indol-5-yl)acetamide at 10 uM by LC-MS/MS method; type: ADME, cell-free
# [16] = Drug level in rat plasma treated with N-(1-(3,4-Difluorobenzyl)-1H-pyrazol-3-yl)-2-(1H-indol-5-yl)acetamide at 10 uM by LC-MS/MS method; type: ADME, cell-free
# [17] = Drug metabolism in human plasma at 10 uM after 6 hrs by LC-MS/MS method; type: ADME, cell-free; settings: read-out: Drug metabolism
# [18] = Intrinsic clearance in human liver microsomes assessed per mg of protein at 1 uM after 15 mins in presence of NADPH regenerating system by LC-MS/MS method; type: ADME, microsome; settings: read-out: CLH
# [19] = Clearance in Wistar rat at 1 mg/kg, iv administered via 5 mins infusion by LC-MS/MS method; type: ADME, organism-based; settings: in vivo
# [20] = Intrinsic clearance in Wistar rat liver microsomes assessed per mg of protein at 1 uM after 15 mins in presence of NADPH regenerating system by LC-MS/MS method; type: ADME, microsome; settings: read-out: CLH
# [21] = Clearance in Beagle dog at 1 mg/kg, iv administered via 15 mins infusion by LC-MS/MS method; type: ADME, organism-based, Canis lupus familiaris; settings: in vivo
# Cynomolgus monkey = assay: Unbound Cmax in cynomolgus monkey at 1000 mg/kg, po; type: ADME, organism-based, Macaca fascicularis; settings: in vivo
# Rattus norvegicus [22] = assay: Unbound Cmax in normotensive Wistar rat at 30 mg/kg, po; type: ADME, organism-based; settings: in vivo
# Cavia porcellus = assay: Unbound Cmax in Dunkin-Hartley guinea pig at 30 mg/kg, po; type: ADME, organism-based; settings: in vivo
# Canis familiaris = assay: Unbound Cmax in Beagle dog at 10 mg/kg, po; type: ADME, organism-based, Canis lupus familiaris; settings: in vivo
# [23] = Clearance in NMRI mouse at 1 mg/kg, iv as slow bolus dose by LC-MS/MS method; type: ADME, organism-based; settings: in vivo
# [24] = Clearance in cynomolgus monkey at 1 mg/kg, iv administered via 15 mins infusion by LC-MS/MS method; type: ADME, organism-based, Macaca fascicularis; settings: in vivo
# Rattus norvegicus [25] = assay: Unbound Cmax in spontaneously hypertensive Wistar-Kyoto rat at 30 mg/kg, po; type: ADME, organism-based; settings: in vivo
# [26] = Cmax in Wistar rat plasma at 10 mg/kg administered via oral gavage by LC-MS/MS method; type: ADME, organism-based; design: dose 10 mg/kg, route oral
# [27] = Half life in Wistar rat at 1 mg/kg, iv administered via 5 mins infusion by LC-MS/MS method; type: ADME, organism-based; settings: in vivo
# [28] = Intrinsic clearance in monkey liver microsomes assessed per mg of protein at 1 uM after 15 mins in presence of NADPH regenerating system by LC-MS/MS method; type: ADME, Macaca mulatta, microsome; settings: rhesus monkey, read-out: CLH
# [29] = Fraction unbound in audiogenic seizure-sensitive juvenile DBA/2J mouse brain at 100 mg/kg administered via oral gavage measured at 3 hrs; type: ADME, organism-based; settings: in vivo
# [30] = Oral bioavailability in Wistar rat at 10 mg/kg administered via gavage by LC-MS/MS method; type: ADME, organism-based; settings: in vivo
smiles,measurement,setting,value
Nc1ccn(Cc2ccc(F)cc2)n1,fold change (FC),Salmonella typhimurium [1],4.1
same,fold change (FC),Salmonella typhimurium [2],10.2
Nc1ccn(Cc2ccccc2)n1,fold change (FC),Salmonella typhimurium [1],15.3
same,fold change (FC),Salmonella typhimurium [2],30.3
Cn1ncc2cc(CC(=O)Nc3ccn(Cc4ccc(F)c(F)c4)n3)ccc21,concentration at 1 h,[3],92 nM
same,Cp(f),[4],72 nM
same,Drug uptake(free),[5],51 nM
[3H]c1cc(NC(=O)Cc2ccc(C3(C(F)(F)F)CC3)cc2)nn1Cc1ccc(C#N)cn1,PB,[6],72 pmol/mg/h
CC(C)(C)c1ccc(CC(=O)Nc2ncn(Cc3ccc(F)c(F)c3)n2)cc1,Drug uptake(free),[5],2.4 nM
O=C(Cc1ccc2[nH]ccc2c1)Nc1ccn(Cc2ccc(F)c(F)c2)n1,concentration at 1 h,[7],4.68 µM
same,half-life at 10 µM,[8],300 min
same,concentration at 1 h,[3],164 nM
same,Drug metabolism,[9],Metabolite_Detected
same,half-life at 10 µM,[10],120 min
same,Drug metabolism,[11],Metabolite_Detected
same,Drug uptake(free),[5],52 nM
same,Stability,[12],Unstable
CCc1cc(CC(=O)Nc2ccn(Cc3ccc(C#N)cn3)n2)ccc1OCC(F)(F)F,Drug uptake(free),[5],4.8 nM
N#Cc1cc(Cn2ccc(N)n2)ccc1F,fold change (FC),Salmonella typhimurium [1],1.5
same,fold change (FC),Salmonella typhimurium [2],1.5
Cn1c(=O)oc2cc(CC(=O)Nc3ccn(Cc4ccc(F)c(F)c4)n3)ccc21,"Papp B→A at 2 h, 1 µM",MDR1 [13],59 ×10⁻⁶ cm/s
same,"Papp A→B at 2 h, 1 µM",MDR1 [14],11 ×10⁻⁶ cm/s
O=C(Cc1ccc(C2(F)COC2)cc1)Nc1ccn(Cc2ccc(F)c(F)c2)n1,concentration at 1 h,[7],2.99 µM
same,concentration at 1 h,[3],135 nM
same,Drug uptake(free),[5],63 nM
Cn1ncc2cc(CC(=O)Nc3cnn(Cc4ccc(F)c(F)c4)n3)ccc21,Drug uptake(free),[5],63 nM
Nc1nc(Cc2ccc(F)c(F)c2)cs1,fold change (FC),Salmonella typhimurium [1],2.7
same,fold change (FC),Salmonella typhimurium [2],1.1
N#Cc1cn(Cc2ccc(F)c(F)c2)nc1N,fold change (FC),Salmonella typhimurium [1],1.1
same,fold change (FC),Salmonella typhimurium [2],1.1
N#Cc1ccc(Cn2ccc(N)n2)cc1F,fold change (FC),Salmonella typhimurium [1],1.2
same,fold change (FC),Salmonella typhimurium [2],2.2
O=C(Cc1ccc2cc[nH]c2c1)Nc1ccn(Cc2ccc(F)c(F)c2)n1,concentration at 1 h,[7],4.11 µM
same,concentration at 1 h,[3],50 nM
same,Stability,[12],Unstable
Nc1ccn(Cc2ccc(F)c(F)c2)n1,Drug metabolism,[15],Metabolite_Detected
same,Drug metabolism,[16],Metabolite_Detected
same,fold change (FC),Salmonella typhimurium [1],2.7
same,fold change (FC),Salmonella typhimurium [2],1.2
N#Cc1nc(Cn2ccc(N)n2)ccc1F,fold change (FC),Salmonella typhimurium [1],1.2
same,fold change (FC),Salmonella typhimurium [2],1.4
N#Cc1ccc(Cn2ccc(N)n2)cc1,fold change (FC),Salmonella typhimurium [1],1.5
same,fold change (FC),Salmonella typhimurium [2],1.1
Nc1ncn(Cc2ccc(F)c(F)c2)n1,fold change (FC),Salmonella typhimurium [1],1.1
same,fold change (FC),Salmonella typhimurium [2],1.1
N#Cc1ccc(Cn2ccc(N)n2)nc1,fold change (FC),Salmonella typhimurium [1],1
same,fold change (FC),Salmonella typhimurium [2],1.3
COc1ccc(C2(C(=O)Nc3ccn(Cc4ccccc4)n3)CC2)cc1,"metabolised at 6 h, 10 µM",[17],< 1%
Nc1cnn(Cc2ccc(F)c(F)c2)n1,fold change (FC),Salmonella typhimurium [1],1.3
same,fold change (FC),Salmonella typhimurium [2],3.3
Cc1ccc(Cn2ccc(N)n2)cc1,fold change (FC),Salmonella typhimurium [1],15.1
same,fold change (FC),Salmonella typhimurium [2],19.8
COc1ccc(Cn2ccc(N)n2)cc1,fold change (FC),Salmonella typhimurium [1],8
same,fold change (FC),Salmonella typhimurium [2],20.8
CC(C)(C)c1ccc(CC(=O)Nc2ccn(Cc3ccc(C#N)cn3)n2)cc1,"microsomal CLint at […], 1 µM",[18],6 µL/min/mg
same,Drug uptake(free),[5],6.1 nM
CC(C)c1ccc(CC(=O)Nc2ccn(Cc3ccccc3)n2)cc1,"metabolised at 6 h, 10 µM",[17],4%
CC(C(=O)Nc1ccn(Cc2ccc(F)cc2)n1)c1ccc(N(C)C)cc1 (racemic),"metabolised at 6 h, 10 µM",[17],7%
Nc1ccn(CC2CCC(F)(F)CO2)n1 (stereo in doubt; 14a),fold change (FC),Salmonella typhimurium [1],1.4
same,fold change (FC),Salmonella typhimurium [2],1.3
Nc1ccn(CC2CCC(F)(F)CO2)n1 (stereo in doubt; 14b),fold change (FC),Salmonella typhimurium [1],1.1
same,fold change (FC),Salmonella typhimurium [2],2.5
CC(C)c1ccc(CC(=O)Nc2ccn(CC3CCC(F)(F)CO3)n2)cc1 (stereo in doubt; 15a),clearance,[19],> 100 mL/min/kg
same,"microsomal CLint at […], 1 µM",[18],43 µL/min/mg
same,"microsomal CLint at […], 1 µM",[20],> 500 µL/min/mg
N#Cc1ccc(Cn2ccc(NC(=O)Cc3ccc(C4(C(F)(F)F)CC4)cc3)n2)nc1 [APINOCALTAMIDE],clearance at […],[21],0.9 mL/min/kg
same,fCmax,Cynomolgus monkey,160 nM
same,fCmax,Rattus norvegicus [22],190 nM
same,fCmax,Cavia porcellus,140 nM
same,fCmax,Canis familiaris,140 nM
same,clearance,[23],13 mL/min/kg
same,clearance at […],[24],5.5 mL/min/kg
same,fCmax,Rattus norvegicus [25],90 nM
same,Cmax,[26],1900 nM
same,half-life,[27],150 min
same,"microsomal CLint at […], 1 µM",[28],9 µL/min/mg
same,Drug uptake(free),[29],244 nM
same,clearance,[19],24 mL/min/kg
same,"microsomal CLint at […], 1 µM",[18],24 µL/min/mg
same,Drug uptake(free),[5],29 nM
same,bioavailability,[30],75%
same,"microsomal CLint at […], 1 µM",[20],59 µL/min/mg
